dFosB activator: enhances mouse delta FosB homodimer DNA binding; P13346; 0.99% of 340,000 active; purified delta FosB, TAMRA-CDK5 oligo fluorescence polarization; percent of positive-control signal above neutral wells; AID 493131; activation, % at 25 µM;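 active = mean activation above about 17%, with every replicate also reaching it, limit read from the data, passing the limit was not always enough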
VIM-2 inh: blocks Pseudomonas aeruginosa VIM-2 metallo-beta-lactamase; purified VIM-2, nitrocefin hydrolysis, epi-absorbance fluorescence; inhibition, % at 5.6 µM; 0.89% of 290,000 active; AID 1527;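 active = inhibition above the mean of all tested compounds plus 3 SD, cutoff set per screening run, cut at about 7.5% in these data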;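 also: red hydrolysis product quenches plate fluorescence so inhibitors raise well fluorescence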
m5-HT2A agonist: mouse HTR2A agonism via beta-arrestin recruitment. CHO-K1 mHTR2A beta-arrestin complementation, luminescence; percent of 30 µM serotonin response. AID 624169. P35363. activation, % at 7.6 µM. 0.66% of 360,000 active;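 active = activation above a run cutoff, the mean activation of all tested compounds plus 3 SD, cut at about 14% in these data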
Target sequence (P35363 whole entry, looked up): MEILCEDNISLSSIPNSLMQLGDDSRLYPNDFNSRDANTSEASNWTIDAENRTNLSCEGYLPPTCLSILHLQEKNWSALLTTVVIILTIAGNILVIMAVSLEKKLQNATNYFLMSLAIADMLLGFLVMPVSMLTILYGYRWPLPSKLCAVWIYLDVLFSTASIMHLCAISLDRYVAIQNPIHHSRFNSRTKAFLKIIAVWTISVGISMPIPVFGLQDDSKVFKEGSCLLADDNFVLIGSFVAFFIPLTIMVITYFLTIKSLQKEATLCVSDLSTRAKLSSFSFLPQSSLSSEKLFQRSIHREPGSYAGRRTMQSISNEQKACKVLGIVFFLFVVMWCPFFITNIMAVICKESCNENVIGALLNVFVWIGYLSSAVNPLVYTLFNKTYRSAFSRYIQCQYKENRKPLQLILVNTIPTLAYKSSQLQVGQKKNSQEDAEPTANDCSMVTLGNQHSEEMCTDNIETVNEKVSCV
IMP-1 inh-1: blocks Pseudomonas aeruginosa IMP-1 metallo-beta-lactamase; inhibition, % at 5.6 µM; 0.45% of 290,000 active; AID 1556; purified IMP-1, nitrocefin hydrolysis, epi-absorbance fluorescence;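 active = inhibition above the mean plus 3 SD of all compounds in the same screening run, cut at about 4.5% in these data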
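System: purified IMP-1 / Input: IMP-1 dispensed at 0.2 nM / Medium: 50 mM HEPES pH 7.1, 50 µM ZnSO4, 0.05% Brij 35 / Timing: 15 min enzyme–compound preincubation, then 25 min nitrocefin reaction, 25 °C / Technique: plate fluorescence quenching by hydrolysis product, ex 480/em 530 nm / Repeats: singlicate testing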
IMP-1 inh-2: IMP-1 inhibition, counter-screen for VIM-2 inhibitors | shares compounds with VIM-2 inh | purified IMP-1, nitrocefin hydrolysis, epi-absorbance fluorescence | AID 1856 | inhibition, % at 5.6 µM | 1,300 tested, under 10 active; call rule not given here
VIM-2 FRET inh: counter-screen for VIM-2 inhibitors: epi-absorbance artifacts via FRET; shares compounds with VIM-2 inh; purified VIM-2, CCF2 FRET substrate hydrolysis; inhibition, % at 5.6 µM; 23% of 1,300 active;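 active = inhibition above the mean of all tested compounds plus 3 SD, cut at about 19% in these data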
TEM-1 inh: blocks E. coli TEM-1 beta-lactamase in VIM-2 selectivity screen; inhibition, % at 5.6 µM; Purified TEM-1, nitrocefin hydrolysis, epi-absorbance fluorescence; AID 1866; 3% of 1,300 active; shares compounds with VIM-2 inh;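 active = inhibition above that campaign's mean inhibition plus 3 SD, cut at about 0.46% in these data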
VIM-2 confirm 2: confirmation of P. aeruginosa VIM-2 metallo-beta-lactamase inhibitors; 96% of 1,300 active; purified VIM-2, nitrocefin hydrolysis, epi-absorbance; shares compounds with VIM-2 inh; inhibition, % at 5.6 µM; AID 2187;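 active = inhibition of the VIM-2 beta-lactamase enzyme above about 11% from the earlier first-round screen, limit read from the data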
Of the large screens only hits and unclear results are named; the others gave an inactive call (follow-up assays come after a bar, where shown). The list is not random: actives were taken first. Their share in the collection is about 2.5%.

CC(=NCCCn1ccnc1)c1c(C)[nH]n(-c2ccc([N+](=O)[O-])cc2)c1=O	VIM-2 inh 12.5 | IMP-1 inh-2 inactive | VIM-2 FRET inh inactive | TEM-1 inh inactive | VIM-2 confirm 2 34.1
Cc1c(OC(C)C(=O)NCC(O)c2ccccc2)ccc2c3c(c(=O)oc12)CCC3 (stereo not drawn)	VIM-2 inh 19.2 | IMP-1 inh-2 inactive | VIM-2 FRET inh inactive | TEM-1 inh inactive | VIM-2 confirm 2 23.9
Cc1c(C)c2c(OCC(=O)NCc3ccncc3)cc3c(c2oc1=O)CCC(C)(C)O3	VIM-2 inh 30.9 | IMP-1 inh-2 inactive | VIM-2 FRET inh inactive | TEM-1 inh inactive | VIM-2 confirm 2 40.9
COc1ccc(/C=N/NC(=S)Nc2cccc(C(=O)O)c2)cc1OC	VIM-2 inh 12.7 | IMP-1 inh-2 inactive | VIM-2 FRET inh inactive | TEM-1 inh inactive | VIM-2 confirm 2 inactive
O=C(CCN1C(=O)/C(=C/c2ccc(F)cc2)SC1=S)NC1CCS(=O)(=O)C1 (stereo not drawn)	none
Cc1c(OC(C)C(=O)NCc2ccncc2)ccc2c3c(c(=O)oc12)CCC3 (stereo not drawn)	VIM-2 inh 22.7 | IMP-1 inh-2 inactive | VIM-2 FRET inh inactive | TEM-1 inh inactive | VIM-2 confirm 2 35.6
COc1cccc(/C=C2\SC(=S)N(C(C(=O)O)c3ccccc3)C2=O)c1OC (stereo not drawn)	VIM-2 inh 31.9 | IMP-1 inh-2 inactive | VIM-2 FRET inh 26.1 | TEM-1 inh inactive | VIM-2 confirm 2 18.1
CCN(CC)CCSc1nnc2c3cc(C)ccc3n(Cc3ccccc3)c2n1	VIM-2 inh 22.8 (no result: dFosB activator) | IMP-1 inh-2 inactive | VIM-2 FRET inh inactive | TEM-1 inh inactive | VIM-2 confirm 2 42.6
CCCCNC(=O)C(NC(=O)c1cccc(C(F)(F)F)c1)C(=O)c1ccccc1 (stereo not drawn)	none (no result: dFosB activator, VIM-2 inh, IMP-1 inh-1)
Cc1nc(S/C(=C\c2ccc(-c3ccc(C(=O)O)c(Cl)c3)o2)C(=O)O)n[nH]1	VIM-2 inh 16.2 | IMP-1 inh-2 inactive | VIM-2 FRET inh 17.5 | TEM-1 inh inactive | VIM-2 confirm 2 16.8
Cc1cccc(NC(=O)COC(=O)c2nn(-c3ccccc3C(F)(F)F)cc2O)c1C	none (no result: dFosB activator, VIM-2 inh, IMP-1 inh-1)
NC(=O)c1nn(-c2ccccc2)nc1NC(=O)CN1CCCC1	none
CCOC(=O)[C@]12CCCC=C1N(Cc1ccccc1)C(=O)[C@H](CC(=O)NCC13CC4CC(CC(C4)C1)C3)C2	none (no result: dFosB activator, VIM-2 inh, IMP-1 inh-1)
Cc1c(OCC(=O)NCc2ccncc2)ccc2c3c(c(=O)oc12)CCC3	VIM-2 inh 50.4 | IMP-1 inh-2 inactive | VIM-2 FRET inh inactive | TEM-1 inh inactive | VIM-2 confirm 2 56.9
C[C@H](CO)N1C[C@H](C)[C@@H](CN(C)C(=O)Nc2ccc(C(F)(F)F)cc2)Oc2ccc(NS(=O)(=O)c3cn(C)cn3)cc2C1=O	none (no result: VIM-2 inh, IMP-1 inh-1)
Cc1c(OCC(=O)NCc2cccnc2)ccc2c3c(c(=O)oc12)CCC3	VIM-2 inh 27.2 | IMP-1 inh-2 inactive | VIM-2 FRET inh inactive | TEM-1 inh inactive | VIM-2 confirm 2 30.6
Cc1c(OC(C)C(=O)NCc2ccccn2)ccc2c3c(c(=O)oc12)CCCC3 (stereo not drawn)	VIM-2 inh 16.1 | IMP-1 inh-2 inactive | VIM-2 FRET inh inactive | TEM-1 inh inactive | VIM-2 confirm 2 23.0
O=C(CSc1nnc(NC(=O)c2ccccc2[N+](=O)[O-])s1)NC1CCCC1	VIM-2 inh 14.6 | IMP-1 inh-2 inactive | VIM-2 FRET inh 31.6 | TEM-1 inh inactive | VIM-2 confirm 2 19.4
COc1ccc(NC(=O)Nc2nnc(CC(=O)NCc3ccccc3)s2)cc1	none
COc1cccc2c1C(=O)c1c(O)c3c(c(O)c1C2=O)C[C@@](O)(C(=O)CO)C[C@@H]3OC1CC(N)C(O)C(C)O1 (stereo partly drawn)	none (no result: VIM-2 inh, IMP-1 inh-1)
Cc1ccccc1NC(=O)COC(=O)CNC(=O)c1sc2ccccc2c1Cl	none
Cc1ccccc1C(=O)OCC(=O)N(C)c1c(N)n(Cc2ccccc2)c(=O)[nH]c1=O	none (no result: VIM-2 inh, IMP-1 inh-1)
CCN(Cc1ccccc1)S(=O)(=O)c1ccc(C(=O)N(CCCN(C)C)c2nc3cc(OC)ccc3s2)cc1	none (no result: VIM-2 inh, IMP-1 inh-1)
CC(=O)Nc1ccc2c(CSc3nnc(N)s3)cc(=O)oc2c1	VIM-2 inh 21.0 | IMP-1 inh-2 inactive | VIM-2 FRET inh inactive | TEM-1 inh inactive | VIM-2 confirm 2 inactive
CC(C)Cn1c(-c2ccco2)n[nH]c1=S	VIM-2 inh 17.3 | IMP-1 inh-2 inactive | VIM-2 FRET inh 49.3 | TEM-1 inh inactive | VIM-2 confirm 2 31.3

Screening results deposited in PubChem BioAssay by several laboratories.
